Bioassay records: PubChem BioAssay, The Scripps Research Institute Molecular Screening Center
mABHD4 FP: inhibitors of mouse ABHD4; Q8VD66; purified mABHD4, FP-Rh probe fluorescence polarization; inhibition, % at 8.92 µM; hit rate 0.54% among 370,000; AID 720543;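 active = inhibition exceeding the mean over every tested compound plus 3 SD, cut at about 30% in these data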
Target sequence (Q8VD66 whole entry, looked up): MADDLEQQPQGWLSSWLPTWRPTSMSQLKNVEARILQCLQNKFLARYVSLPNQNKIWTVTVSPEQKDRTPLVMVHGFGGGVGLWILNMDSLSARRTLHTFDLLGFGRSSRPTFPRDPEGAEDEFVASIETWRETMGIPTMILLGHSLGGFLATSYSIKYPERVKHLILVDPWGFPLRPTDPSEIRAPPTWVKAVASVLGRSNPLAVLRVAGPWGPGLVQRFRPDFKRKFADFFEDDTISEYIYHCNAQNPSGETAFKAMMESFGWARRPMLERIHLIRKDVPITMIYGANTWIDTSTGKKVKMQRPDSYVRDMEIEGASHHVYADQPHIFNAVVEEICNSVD
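Assay system: Wild-type mouse ABHD4 protein | Medium: HEPES pH 7.0 buffer, 150 mM NaCl, 0.01% Pluronic F-127 | Incubation: Enzyme–compound pre-incubation 45 min, then probe 60 min, both 25 °C | Technique: Fluorescence polarization with parallel and perpendicular emission, 525/598 nm | Evaluation: % inhibition of FP-Rh probe binding versus controls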
HTRA1 inhibitor: blocks human HTRA1 serine peptidase | recombinant HTRA1, FP-rhodamine activity-based probe, fluorescence polarization | hit rate 0.5% among 340,000 | AID 504803 | Q92743 | inhibition, % at 5.96 µM; in the data active = inhibition above about 36%
SIAE primary: human SIAE inhibition, primary screen | Q9HAT2 | SIAE FP-Rh probe binding, fluorescence polarization | inhibition, % at 9.66 µM | hit rate 0.69% among 370,000 | AID 1053197;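 active = inhibition above a cutoff: mean of compounds within the control limits plus 3 SD of those, cut at about 17% in these data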
RBBP9 inhibitor: human RBBP9 hydrolase inhibition. O75884. recombinant RBBP9, FP-Rh probe fluorescence polarization. inhibition, % at 7.94 µM. hit rate 0.2% among 220,000. AID 1515;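 active = inhibition above the campaign mean of all tested compounds plus 3 SD, cut at about 14% in these data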
Target sequence (O75884 whole entry, looked up): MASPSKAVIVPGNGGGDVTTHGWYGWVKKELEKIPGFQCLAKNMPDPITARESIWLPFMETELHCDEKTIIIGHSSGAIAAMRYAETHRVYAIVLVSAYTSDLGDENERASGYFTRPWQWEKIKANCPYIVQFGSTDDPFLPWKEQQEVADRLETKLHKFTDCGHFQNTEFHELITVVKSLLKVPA
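Measured by – fluorescence polarization · Test system – RBBP9 protein · Input – 2.5 µM RBBP9 dispensing solution, before mixing · Measure – percent inhibition from mP, scaled between DMSO and no-protein wells · Benchmarks – DMSO-treated enzyme wells and wells lacking RBBP9 · Times – preincubation 30 min plus labeling 45 min at 25 °C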
SIAE confirm: confirmation of human SIAE inhibitors. shares compounds with SIAE primary. SIAE FP-Rh activity-based probe, fluorescence polarization. inhibition, % at 9.66 µM. hit rate 13% among 2,300;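 active = mean inhibition of the replicates above the hit cutoff set in the primary screen, cut at about 17% in these data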;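 note: inhibitors lower polarization as more probe stays unbound to SIAE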
Numbers stand for hits; . = inactive; / = no result given. Hits are enriched below; roughly 1.4% of the tested compounds scored in any of these assays.

SMILES	mABHD4 FP	HTRA1 inhibitor	SIAE primary	RBBP9 inhibitor	SIAE confirm
COc1ccc(C2C3=C(CC(C)(C)CC3=O)Oc3ncn(Cc4ccccc4)c(=N)c32)cc1 (configuration not stated)	.	.	.	.	/
O=C(NCCO)Nc1ccc2nsnc2c1	.	.	.	.	/
O=C1C=CC(=O)N1	.	.	.	/	/
O=C([C@@H]1C[C@H]1c1ccccc1)N1CCC(Oc2cccnc2)CC1	.	/	.	/	/
O=C(N/N=C/c1cn(-c2ccccc2)nc1-c1ccccc1)c1ccco1	.	.	21	.	.
CC1CN(S(=O)(=O)c2ccc(C(=O)NC3CCCCC3)cc2)CC(C)O1 (configuration not stated)	.	.	18	/	.
COc1ccc(NC(=S)NNC(=O)c2cccs2)cc1	.	.	18	.	.
CC(=O)Nc1nc(C)c(-c2csc(Nc3cccc(C(C)=O)c3)n2)s1	.	.	42.0	/	64.7
O=C(Nc1ccccc1)c1ccc(S(=O)(=O)NCc2ccco2)cc1	.	.	.	.	/
CN(C)CCCNS(=O)(=O)c1ccc(N2CCN(Cc3ccc4c(c3)OCO4)CC2)c([N+](=O)[O-])c1	.	.	.	/	/
O=C(c1ccc2c3n(nc2c1)-c1ccccc1CO3)N1CCCCC1	.	.	17	/	.
NC(Cc1ccc(C(F)(F)F)cc1)c1csc(NC(=O)Nc2ccccc2Cl)n1 (configuration not stated)	.	/	20	/	21
O=C1C=C(c2ccccc2)C[C@@H](c2ccc(Cl)cc2)C1	.	.	25.7	/	.
CO[C@H]1C=CO[C@@]2(C)Oc3c(C)c(O)c4c(O)c(c(C=NN5CCN(C6CCCC6)CC5)c(O)c4c3C2=O)NC(=O)C(C)=CC=C[C@H](C)[C@H](O)[C@@H](C)[C@@H](O)[C@@H](C)[C@H](OC(C)=O)[C@@H]1C	/	/	/	.	/
Oc1c(N=Nc2nn[nH]n2)ccc2ccccc12	.	/	24.7	/	44.0
CCCOc1ccc(NC(=O)CC2Nc3ccccc3NC2=O)cc1 (configuration not stated)	.	.	.	.	/
COc1ccc(-n2nc3ccc(N)cc3n2)cc1Cl	.	.	72	/	.
O=C(Cn1c(-c2cncs2)nc2ccccc21)NC1CCCCC1	.	/	.	/	/
CC(C)NC(=O)C1(C)CCN1Cc1ccc(Cl)cc1 (configuration not stated)	.	/	.	/	/
COc1cccc(-c2nc(NC3CCCC3)c3ccccc3n2)c1O	.	.	29	/	.
O=C(COC(=O)c1cc(Cl)ccc1O)NCCC1=CCCCC1	.	.	17	/	.
O=C(COC(=O)c1ccccc1O)Nc1ccc(N2CCOCC2)cc1	.	.	17	/	.
COc1ccc(NC(=O)/C=C/c2cc(OC)c(OC)c(OC)c2)cn1	.	.	21	.	.
O=C(Nc1cc(C(F)(F)F)cc(C(F)(F)F)c1)[C@H]1O[C@@H](n2ccc(=O)[nH]c2=O)[C@H](O)[C@@H]1O	.	/	.	/	/
CNC(=S)N/N=C/c1cn(CCOc2cccc(OC)c2)c2ccccc12	.	.	22	.	.
SMILES	mABHD4 FP	HTRA1 inhibitor	SIAE primary	RBBP9 inhibitor	SIAE confirm
O=C(Nc1ccc(Nc2ccccc2)cc1)Nc1ccccc1Cl	.	.	24	.	.
CN(C)c1nc2c(N)ncnc2n1[C@H]1O[C@@H](CO)[C@H](O)[C@@H]1O	.	.	22	/	.
CC(C)C[C@H]1CN(CCCC[C@H]2CNC(=O)C(=O)N2CCc2ccccc2)C(=O)C(=O)N1CC1CCCCC1	.	/	.	/	/
CN(C)C(CNC(=O)c1cccc(S(=O)(=O)N2CCN(c3ccc(F)cc3)CC2)c1)c1ccccc1 (configuration not stated)	.	.	.	/	/
O=C(Nc1ccc2c(c1)OCCO2)C1c2ccccc2OCC(=O)N1Cc1ccccc1 (configuration not stated)	.	/	.	/	/
COc1ccc(/C=C2/C(=O)ON=C2C)cc1Cl	.	.	22	/	.
Cc1ccc(Nc2nc(-c3c(C)nc4ncccn34)cs2)cc1	.	.	.	.	/
CC(C)C[C@H](NC(=O)c1ccc(Cl)cc1Cl)C(=O)N1CCC[C@H]1C(=O)NCc1ccccc1	.	/	.	/	/
NC(=S)NNc1ccnc2cc(Cl)ccc12	.	.	20	.	.
CCOc1ccc(S(=O)(=O)N(C)CC(=O)NCc2ccco2)cc1	.	.	.	/	/
CCOC(=O)N1CCN(C(=O)C[C@H]2C[C@@]3(C(=O)OC)C(=C[C@H](C(C)(C)C)O[C@@H]3C)N(Cc3ccco3)C2=O)CC1	.	/	.	/	/
Cc1cc(Cl)c(S(=O)(=O)Nc2ccc3c(c2)OCO3)cc1OCC(N)=O	.	.	.	.	/
COc1cccc(OCCn2cc(/C=N/NC(=O)c3ccncc3)c3ccccc32)c1	.	.	31	.	.
CCC(=O)N1CCC(C)(C(=O)Nc2ccc(OC)c(OC)c2)C1 (configuration not stated)	.	/	18	/	.
COc1ccc(NC(=O)N(C)C[C@H]2OCc3cnnn3CCCC(=O)N([C@H](C)CO)C[C@@H]2C)c(OC)c1	.	/	21	/	.
COc1ccccc1NC(=O)c1cc2c(CO)cnc(C)c2oc1=Nc1cc(OC)c(OC)c(OC)c1	.	.	18	/	.
COc1cccc2sc(Nc3nc4ccc(NC(C)=O)cc4s3)nc12	.	.	.	.	/
COc1ccc(OC)c([N+](=O)[O-])c1C(N)=O	.	.	33.0	.	.
O=c1c2cn[nH]c2[nH]c(=S)n1-c1cccc2ccccc12	.	.	23	.	.
O=C(O)COc1ccccc1C(Nc1cccnc1)c1cc(Cl)c2cccnc2c1O (configuration not stated)	/	/	/	.	/
COc1ccc(C(=O)NNC(=S)NC(=O)/C=C/c2cccs2)cc1	.	.	.	.	/
CC(NC(=O)CCn1c(=S)[nH]c2ccsc2c1=O)c1ccccc1 (configuration not stated)	.	.	19	.	.
Cc1[nH]c2ccccc2c1/C=N/NC(=O)C1CC1(c1ccccc1)c1ccccc1 (configuration not stated)	.	.	27	.	.
COc1ccc(C(=O)OCC(=O)c2ccc(C3CCCCC3)cc2)cc1	.	.	.	.	/
CC(=O)Nc1ccc(C(=O)CN2C(=O)NC3(CCOc4ccccc43)C2=O)c(F)c1 (configuration not stated)	.	.	19	/	.
COC(=O)C1=C(C)NC(=O)/C1=C\c1cc(C)n(-c2ccc(F)cc2)c1C	.	.	.	.	/
COc1ccccc1NC(=O)c1cc2c(CO)cnc(C)c2oc1=Nc1ccc(OC)c(OC)c1	.	.	.	/	/
COC(=O)c1ccc2c(=O)n(CCCCCC(=O)NC3CCCCC3)c(=O)[nH]c2c1	.	/	.	/	/
COc1ccc(/C=N/NC(=O)c2cccnc2)cc1CN1CCCc2ccccc21	.	.	22	.	19
Cc1n[nH]c(=S)n(NC(=O)CC(=O)Nn2c(=S)[nH]nc(C)c2=O)c1=O	.	.	.	.	/
